The values that follow come from ChEMBL document CHEMBL1149137, “Synthesis, screening, and molecular modeling of new potent and selective antagonists at the alpha 1d adrenergic receptor” (J Med Chem, 2004).

Structures are written as SMILES.

Assay [1] addresses T1, Alpha-1D adrenergic receptor (Rattus norvegicus) (UniProt P23944).
T1 sequence (whole entry): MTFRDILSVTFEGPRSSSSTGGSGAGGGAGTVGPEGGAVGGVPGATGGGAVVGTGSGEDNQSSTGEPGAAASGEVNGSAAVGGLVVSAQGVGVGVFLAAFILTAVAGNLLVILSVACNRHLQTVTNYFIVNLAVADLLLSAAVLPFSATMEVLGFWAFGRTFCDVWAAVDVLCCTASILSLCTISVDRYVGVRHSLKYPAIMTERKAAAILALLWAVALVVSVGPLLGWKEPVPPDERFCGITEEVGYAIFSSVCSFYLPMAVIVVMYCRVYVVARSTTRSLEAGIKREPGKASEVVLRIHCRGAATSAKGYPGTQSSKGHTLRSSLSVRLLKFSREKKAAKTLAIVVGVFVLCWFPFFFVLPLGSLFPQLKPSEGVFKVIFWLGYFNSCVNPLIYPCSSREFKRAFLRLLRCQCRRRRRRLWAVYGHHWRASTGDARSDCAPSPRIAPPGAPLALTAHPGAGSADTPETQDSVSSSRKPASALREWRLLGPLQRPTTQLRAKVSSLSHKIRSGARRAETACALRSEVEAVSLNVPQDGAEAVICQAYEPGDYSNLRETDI
The assay is described as follows: Fraction involved in salt bridge interactions with Asp3:11 part of the alpha-1D adrenergic receptor. A digest of the protocol:
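Comparative models were built on a rhodopsin template and refined by energy minimization and MD. Docking used MCSS, and the value is the fraction of substituted phenylpiperazines forming a salt bridge with receptor Asp3:11.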

Assay [2] addresses T1, Alpha-1D adrenergic receptor (Rattus norvegicus). The conditions noted are these: Aorta.
Assay [3] deals with Alpha-1D adrenergic receptor (Homo sapiens) (UniProt P25100). As to the kind of experiment: Binding affinity to the adrenergic receptor alpha-1D of cloned human receptor.
In assay [4] the target is T2, Alpha-1A adrenergic receptor (Rattus norvegicus) (UniProt P43140).
T2 sequence (whole entry): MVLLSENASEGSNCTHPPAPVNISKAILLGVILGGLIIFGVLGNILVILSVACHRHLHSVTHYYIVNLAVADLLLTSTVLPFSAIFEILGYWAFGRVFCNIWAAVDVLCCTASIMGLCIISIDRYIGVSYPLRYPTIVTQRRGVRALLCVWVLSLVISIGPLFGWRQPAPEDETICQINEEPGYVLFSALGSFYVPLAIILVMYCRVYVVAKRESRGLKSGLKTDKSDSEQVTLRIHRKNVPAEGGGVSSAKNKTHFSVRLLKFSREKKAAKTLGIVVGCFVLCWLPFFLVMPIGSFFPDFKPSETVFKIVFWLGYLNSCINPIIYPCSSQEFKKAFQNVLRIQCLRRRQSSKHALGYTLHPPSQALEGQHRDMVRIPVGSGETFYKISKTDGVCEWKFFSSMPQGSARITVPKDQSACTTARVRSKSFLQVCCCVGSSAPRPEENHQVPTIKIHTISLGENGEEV
The note with it: Vas deferens.

In assay [5] the target is T3, 5-hydroxytryptamine receptor 1A (Homo sapiens, UniProt P08908).
T3 sequence (P08908 whole entry): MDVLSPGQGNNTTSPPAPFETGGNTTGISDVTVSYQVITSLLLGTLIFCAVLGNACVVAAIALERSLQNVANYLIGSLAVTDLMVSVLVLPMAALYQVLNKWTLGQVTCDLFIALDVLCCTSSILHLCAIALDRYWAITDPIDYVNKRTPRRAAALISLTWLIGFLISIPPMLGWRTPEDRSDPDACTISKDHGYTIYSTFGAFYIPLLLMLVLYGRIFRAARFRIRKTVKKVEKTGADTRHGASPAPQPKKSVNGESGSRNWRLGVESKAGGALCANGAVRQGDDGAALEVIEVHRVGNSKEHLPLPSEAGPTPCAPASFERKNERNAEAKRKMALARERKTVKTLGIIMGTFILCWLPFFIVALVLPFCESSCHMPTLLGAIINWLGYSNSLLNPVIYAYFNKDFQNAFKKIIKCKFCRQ
As to the kind of experiment: Binding affinity to human 5-hydroxytryptamine 1A receptor was measured using [3H]-8-hydroxy-2-(di-n-propylamine) tetraline [3H]8-OH-DPAT) as radioligand.

Assay [6] has as its target Alpha-1A adrenergic receptor (Homo sapiens) (UniProt P35348). As to the kind of experiment: In vitro binding affinity towards alpha-1A adrenergic receptor through displacement of [3H]prazosin in cloned human receptor. In general terms: In a radioligand displacement assay an active substance lowers the binding of a labelled ligand.

Broadly, the pKB is the KB on a negative log10 scale, so that one unit is a factor of ten. A lower pKB goes with a large KB. By Ki is commonly meant the equilibrium dissociation constant of an inhibitor or competing ligand from its target. In the case of `O=C1CC2(CCCC2)CC(=O)N1CCN1CCN(c2cc(Cl)ccc2Cl)CC1`, the Activity in assay [1] amounted to 0.4. The negative-log KB (pKB) in assay [2] turned out to be 8.99. In assay [3], the affinity, expressed as Ki, was 0.00013 µM.

Take `O=C1CC2(CCCC2)CCN1CCN1CCN(c2cc(Cl)ccc2Cl)CC1`: the pKB in assay [2] turned out to be 8.89; in assay [4] it was 7. The molecule also had a Ki in assay [3] of 0.00011 µM.

As to `COc1ccccc1N1CCN(CCN2C=CC3(CCCC3)CC2=O)CC1`, the Ki in assay [5] was determined as 0.00384 µM; in assay [3] it was 0.00315 µM; in assay [6], 0.0292 µM.

Consider `O=C1CC2(CCCC2)CC(=O)N1CCN1CCC(c2ccccc2)CC1`, for which the Ki in assay [5] was 0.0259 µM; in assay [3] it was 0.00366 µM; in assay [6], more than 1 µM.

`O=C1CC2(CCCC2)CC(=O)N1CCN1CCN(c2cc([N+](=O)[O-])ccc2Cl)CC1`: the figures for the Ki in assay [5], in assay [3] and in assay [6] were more than 1 µM, 0.0182 µM and 0.044 µM, respectively.

`COc1ccccc1N1CCN(CCN2C(=O)CC3(CCN(C(C)=O)CC3)CC2=O)CC1`: the inhibition constant (Ki) in assay [5] was more than 0.01 µM; in assay [3], 0.429 µM; in assay [6], 1.52 µM.

Regarding `Clc1ccccc1N1CCN(CCN2CCC3(CCCC3)CC2)CC1`, the results for the Ki in assay [5], in assay [3] and in assay [6] were 0.0854 µM, 0.00874 µM and more than 1 µM, respectively.

Regarding `Cc1ccc(Cl)cc1N1CCN(CCN2C(=O)CC3(CCCC3)CC2=O)CC1`, the Ki was determined as 0.135 µM in assay [5], 0.00037 µM in assay [3] and 0.19 µM in assay [6].

As for `CN(CCOc1cc(Cl)ccc1Cl)CCN1C(=O)CC2(CCCC2)CC1=O`, the figures for the inhibition constant Ki in assay [5], in assay [3] and in assay [6] were more than 1 µM, 0.0191 µM and 0.414 µM, respectively.

Turning to `COc1ccccc1N1CCN(CCN2CCC3(CCCC3)CC2=O)CC1`, the inhibition constant (Ki) in assay [5] turned out to be 0.00233 µM; in assay [3] it was 0.00037 µM; in assay [6] it was 0.0544 µM.

On to `O=C1CC2(CCCC2)CC(=O)N1CCCN1CCN(c2cc(Cl)ccc2Cl)CC1`, for which the inhibition constant (Ki) in assay [5] was found to be 0.401 µM; in assay [3], 0.00172 µM; in assay [6], 0.00285 µM.

As for `COc1cccc(N2CCN(CCN3C(=O)CC4(CCCC4)CC3=O)CC2)c1`, the results for the inhibitory constant (Ki) in assay [5], in assay [3] and in assay [6] were 0.0134 µM, 0.0543 µM and more than 1 µM, respectively.

Regarding `O=C1CC2(CCCC2)CC(=O)N1CCN1CCN(c2cccc(Cl)c2)CC1`, the figures for the Ki in assay [5], in assay [3] and in assay [6] were 0.00109 µM, 0.00202 µM and more than 1 µM, respectively.

Consider `O=C1CC2(CCCCC2)CC(=O)N1CCN1CCN(c2ccccc2Cl)CC1`, for which the inhibition constant Ki amounted to 0.02 µM in assay [5], 0.00288 µM in assay [3] and 0.422 µM in assay [6].

The molecule `COc1ccccc1N1CCN(CCN2C(=O)CC3(CCCC3)CC2=O)CC1` [BMY-7378] registered a Ki in assay [5] of 0.0008 µM. In addition, the Activity in assay [1] is 0.3.
